According to ChEMBL document CHEMBL5038593, “Rational Design and Synthesis of Novel Dual PROTACs for Simultaneous Degradation of EGFR and PARP” (J Med Chem, 2021):
pIC50, pKd: −log10 of the molar value. One block for each compound: values may come before it. Active and inactive are the calls of the source. No cut-off for these calls is given here.

Columns and labels:
[1] = biological target: T1, Protein cereblon/Epidermal growth factor receptor (Homo sapiens) (UniProt P00533+Q96SW2); assay: Protac activity at CRBN/EGFR in human SW1990 cells assessed as induction of EGFR degradation at 1 to 50 uM incubated for 24 hrs by Western blot analysis; format: cell-based; details: dose 1-50 µM
How it was run: (§1)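 SW1990 cells grown in high-glucose DMEM (25 mM glucose) with 10% FBS, 5% CO₂, 37 °C. Seeded and left 24 h, then exposed to DMSO or compound. Cells washed in PBS, lysed in RIPA, and cleared at 13 000 rpm for 15 min. Protein measured by BCA. 20−40 μg run on 10% SDS-PAGE, moved to PVDF, blocked 1 h in 5% milk or BSA, primary antibodies 1:1000 overnight at 4 °C, ECL detection.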

[2] = biological target: T2, Protein cereblon/Poly [ADP-ribose] polymerase 1 (Homo sapiens) (UniProt P09874+Q96SW2); assay: Protac activity at CRBN/PARP-1 in human SW1990 cells assessed as induction of PARP-1 degradation at 1 to 50 uM incubated for 24 hrs by Western blot analysis; format: cell-based; details: dose 1-50 µM; how it was run: as §1
[3] = biological target: Poly [ADP-ribose] polymerase 1 (Homo sapiens, UniProt P09874); assay: Binding affinity to human GST-tagged PARP-1 ART domain (788 to 1014 residues) expressed in Escherichia coli BL21 (DE3) assessed as dissociation constant incubated for 30 mins by microscale thermophoresis analysis
[4] = biological target: T1, Protein cereblon/Epidermal growth factor receptor (Homo sapiens); assay: Protac activity at CRBN/EGFR in human SW1990 cells assessed as induction of EGFR degradation at 5 uM measured after 6 to 48 hrs by Western blot analysis; format: cell-based; details: time 6-48 hrs, TDE = time-dependent effect; how it was run: as §1
[5] = biological target: T2, Protein cereblon/Poly [ADP-ribose] polymerase 1 (Homo sapiens); assay: Protac activity at CRBN/PARP-1 in human SW1990 cells assessed as induction of PARP-1 degradation at 5 uM measured after 6 to 48 hrs by Western blot analysis; format: cell-based; details: time 6-48 hrs, TDE = time-dependent effect; how it was run: as §1
[6] = biological target: T1, Protein cereblon/Epidermal growth factor receptor (Homo sapiens); assay: Protac activity at CRBN/EGFR in human SW1990 cells assessed as decrease in EGFR expression level at 1 to 50 uM pretreated with proteasome inhibitor MG132 for 4 hr followed by incubation with compound for 24 hrs by Western blot analysis; format: cell-based; details: dose 1-50 µM; how it was run: as §1
[7] = biological target: T2, Protein cereblon/Poly [ADP-ribose] polymerase 1 (Homo sapiens); assay: Protac activity at CRBN/PARP-1 in human SW1990 cells assessed as decrease of PARP-1 expression level at 1 to 50 uM pretreated with proteasome inhibitor MG132 for 4 hr followed by incubation with compound for 24 hrs by Western blot analysis; format: cell-based; details: dose 1-50 µM; how it was run: as §1
[8] = biological target: Epidermal growth factor receptor (Homo sapiens, UniProt P00533); assay: biochemical; format: cell-based
[9] = biological target: T3, von Hippel-Lindau disease tumor suppressor/Poly [ADP-ribose] polymerase 1 (Homo sapiens) (UniProt P09874+P40337); assay: Protac activity at VHL/PARP-1 in human A-431 cells assessed as induction of PARP-1 degradation at 0.8 to 20 uM incubated for 36 hrs by Western blot analysis; format: cell-based; details: dose 0.8-20 µM
[10] = biological target: T3, von Hippel-Lindau disease tumor suppressor/Poly [ADP-ribose] polymerase 1 (Homo sapiens); assay: Protac activity at VHL/PARP-1 in human NCI-H1299 cells assessed as decrease of PARP-1 degradation at up to 15 uM pretreated with proteasome inhibitor MG132 for 4 hr followed by incubation with compound for 6 hrs by Western blot analysis; format: cell-based; details: dose microM <=15, time 6.0 hrs
How it was run: (§2)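 NCI-H1299 cells grown in high-glucose DMEM with 10% FBS at 37 °C, 5% CO₂. Compound given after 24 h seeding. Lysis in RIPA, BCA protein assay, 20−40 μg on 10% SDS-PAGE, PVDF transfer, primary antibodies 1:1000 overnight at 4 °C, ECL. EGFR, p-EGFR and PARP probed.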

[11] = biological target: T4, von Hippel-Lindau disease tumor suppressor/Epidermal growth factor receptor (Homo sapiens) (UniProt P00533+P40337); assay: Protac activity at VHL/EGFR in human NCI-H1299 cells assessed as decrease in EGFR degradation at up to 15 uM pretreated with proteasome inhibitor MG132 for 4 hr followed by incubation with compound for 6 hrs by Western blot analysis; format: cell-based; details: dose microM <=15, time 6.0 hrs; how it was run: as §2
NCI-H1299 = assay: cells; format: functional, cell-based; details: Homo sapiens, NCI-H1299, 72 h
[12] = biological target: T3, von Hippel-Lindau disease tumor suppressor/Poly [ADP-ribose] polymerase 1 (Homo sapiens); assay: Protac activity at VHL/PARP-1 in human NCI-H1299 cells assessed as induction of PARP degradation at 0.47 uM incubated for 36 hrs by Western blot analysis relative to control
[13] = biological target: T4, von Hippel-Lindau disease tumor suppressor/Epidermal growth factor receptor (Homo sapiens); assay: Protac activity at VHL/EGFR in human A-431 cells assessed as induction of EGFR degradation at 0.8 to 20 uM incubated for 36 hrs by Western blot analysis; format: cell-based; details: dose 0.8-20 µM
[14] = biological target: T3, von Hippel-Lindau disease tumor suppressor/Poly [ADP-ribose] polymerase 1 (Homo sapiens); assay: Protac activity at VHL/PARP-1 in human NCI-H1299 cells assessed as induction of PARP degradation at 4 uM incubated for 6 hrs by Western blot analysis; format: cell-based; how it was run: as §2
[15] = biological target: T4, von Hippel-Lindau disease tumor suppressor/Epidermal growth factor receptor (Homo sapiens); assay: Protac activity at VHL/EGFR in human NCI-H1299 cells assessed as induction of EGFR degradation at 4 uM incubated for 6 hrs by Western blot analysis; format: cell-based; how it was run: as §2
[16] = biological target: T4, von Hippel-Lindau disease tumor suppressor/Epidermal growth factor receptor (Homo sapiens); assay: Protac activity at VHL/EGFR in human NCI-H1299 cells assessed as induction of EGFR degradation by measuring reduction in p-EGFR level at 15 uM incubated for 36 hrs by Western blot analysis; format: cell-based; how it was run: as §2

T3 sequence (P09874 whole entry, looked up): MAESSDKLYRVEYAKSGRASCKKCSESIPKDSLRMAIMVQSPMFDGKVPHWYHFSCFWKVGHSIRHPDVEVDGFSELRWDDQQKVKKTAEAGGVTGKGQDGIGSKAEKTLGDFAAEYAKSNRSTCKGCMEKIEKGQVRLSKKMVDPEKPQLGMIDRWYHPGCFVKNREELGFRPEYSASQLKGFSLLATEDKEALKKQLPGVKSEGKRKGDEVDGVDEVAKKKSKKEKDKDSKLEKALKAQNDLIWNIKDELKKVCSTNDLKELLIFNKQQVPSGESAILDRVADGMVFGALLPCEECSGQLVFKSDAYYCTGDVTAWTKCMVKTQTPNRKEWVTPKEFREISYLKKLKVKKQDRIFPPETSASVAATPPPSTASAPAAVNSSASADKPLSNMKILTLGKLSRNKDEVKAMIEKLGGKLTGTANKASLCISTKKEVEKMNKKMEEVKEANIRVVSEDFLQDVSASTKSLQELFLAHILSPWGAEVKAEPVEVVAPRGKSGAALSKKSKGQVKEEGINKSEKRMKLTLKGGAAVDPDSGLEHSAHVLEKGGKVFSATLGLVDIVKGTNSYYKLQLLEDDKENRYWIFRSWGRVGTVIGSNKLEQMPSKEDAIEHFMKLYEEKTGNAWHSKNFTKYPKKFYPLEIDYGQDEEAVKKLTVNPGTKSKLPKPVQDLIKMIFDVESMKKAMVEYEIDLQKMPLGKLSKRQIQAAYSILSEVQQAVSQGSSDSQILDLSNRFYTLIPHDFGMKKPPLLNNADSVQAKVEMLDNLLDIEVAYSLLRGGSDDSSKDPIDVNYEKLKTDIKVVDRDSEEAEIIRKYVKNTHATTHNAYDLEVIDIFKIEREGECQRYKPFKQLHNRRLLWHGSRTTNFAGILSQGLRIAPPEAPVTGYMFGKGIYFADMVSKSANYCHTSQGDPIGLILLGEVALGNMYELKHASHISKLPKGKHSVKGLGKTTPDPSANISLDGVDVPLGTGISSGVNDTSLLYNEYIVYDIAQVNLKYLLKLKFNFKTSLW
T3 sequence (P40337 whole entry, looked up): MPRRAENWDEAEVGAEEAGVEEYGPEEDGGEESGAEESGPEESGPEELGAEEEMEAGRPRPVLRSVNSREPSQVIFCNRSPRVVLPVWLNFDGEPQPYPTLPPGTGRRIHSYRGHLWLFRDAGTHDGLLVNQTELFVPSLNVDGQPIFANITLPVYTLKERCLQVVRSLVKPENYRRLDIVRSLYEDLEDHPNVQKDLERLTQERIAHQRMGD
T2 sequence (P09874 2-1014 limits assumed): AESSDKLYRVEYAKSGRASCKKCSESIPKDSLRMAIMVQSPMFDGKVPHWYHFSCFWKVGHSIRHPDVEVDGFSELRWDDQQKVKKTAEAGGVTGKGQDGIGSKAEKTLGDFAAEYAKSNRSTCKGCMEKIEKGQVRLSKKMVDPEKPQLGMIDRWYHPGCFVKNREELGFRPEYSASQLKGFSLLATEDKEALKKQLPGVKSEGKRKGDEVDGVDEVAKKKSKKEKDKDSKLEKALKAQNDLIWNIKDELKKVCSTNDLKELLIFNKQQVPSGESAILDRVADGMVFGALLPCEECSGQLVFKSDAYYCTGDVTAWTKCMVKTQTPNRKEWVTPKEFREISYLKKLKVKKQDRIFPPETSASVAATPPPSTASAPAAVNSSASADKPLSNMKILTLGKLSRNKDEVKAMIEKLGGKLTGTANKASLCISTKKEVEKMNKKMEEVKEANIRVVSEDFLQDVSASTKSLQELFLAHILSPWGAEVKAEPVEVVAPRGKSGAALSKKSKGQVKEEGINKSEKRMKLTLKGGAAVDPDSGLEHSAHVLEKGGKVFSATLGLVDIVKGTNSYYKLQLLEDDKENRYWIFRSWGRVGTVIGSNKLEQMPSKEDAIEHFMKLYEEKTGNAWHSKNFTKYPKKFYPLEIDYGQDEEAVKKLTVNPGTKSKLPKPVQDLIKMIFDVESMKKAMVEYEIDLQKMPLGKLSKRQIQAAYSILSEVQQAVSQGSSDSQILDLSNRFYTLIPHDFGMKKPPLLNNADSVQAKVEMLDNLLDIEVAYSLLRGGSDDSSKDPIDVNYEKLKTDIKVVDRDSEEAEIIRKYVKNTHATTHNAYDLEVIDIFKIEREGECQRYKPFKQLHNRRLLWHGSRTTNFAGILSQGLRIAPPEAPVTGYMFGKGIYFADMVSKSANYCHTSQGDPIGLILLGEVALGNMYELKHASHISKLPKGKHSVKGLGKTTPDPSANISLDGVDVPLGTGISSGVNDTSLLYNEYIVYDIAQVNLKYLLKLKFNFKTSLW
T2 sequence (Q96SW2 whole entry partner, the tested form may be a part): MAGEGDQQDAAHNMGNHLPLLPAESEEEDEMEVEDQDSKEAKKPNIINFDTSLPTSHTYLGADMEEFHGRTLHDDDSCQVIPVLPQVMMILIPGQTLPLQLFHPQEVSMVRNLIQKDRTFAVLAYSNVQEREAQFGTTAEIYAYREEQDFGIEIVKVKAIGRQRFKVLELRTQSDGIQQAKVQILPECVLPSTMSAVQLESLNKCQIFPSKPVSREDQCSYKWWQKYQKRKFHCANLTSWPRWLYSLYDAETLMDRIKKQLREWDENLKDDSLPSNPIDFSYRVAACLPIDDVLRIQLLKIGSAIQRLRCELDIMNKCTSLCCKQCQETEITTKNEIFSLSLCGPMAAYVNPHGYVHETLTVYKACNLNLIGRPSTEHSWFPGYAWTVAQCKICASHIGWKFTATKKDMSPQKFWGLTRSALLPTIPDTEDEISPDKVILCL
T1 sequence (P00533 25-1210 limits assumed): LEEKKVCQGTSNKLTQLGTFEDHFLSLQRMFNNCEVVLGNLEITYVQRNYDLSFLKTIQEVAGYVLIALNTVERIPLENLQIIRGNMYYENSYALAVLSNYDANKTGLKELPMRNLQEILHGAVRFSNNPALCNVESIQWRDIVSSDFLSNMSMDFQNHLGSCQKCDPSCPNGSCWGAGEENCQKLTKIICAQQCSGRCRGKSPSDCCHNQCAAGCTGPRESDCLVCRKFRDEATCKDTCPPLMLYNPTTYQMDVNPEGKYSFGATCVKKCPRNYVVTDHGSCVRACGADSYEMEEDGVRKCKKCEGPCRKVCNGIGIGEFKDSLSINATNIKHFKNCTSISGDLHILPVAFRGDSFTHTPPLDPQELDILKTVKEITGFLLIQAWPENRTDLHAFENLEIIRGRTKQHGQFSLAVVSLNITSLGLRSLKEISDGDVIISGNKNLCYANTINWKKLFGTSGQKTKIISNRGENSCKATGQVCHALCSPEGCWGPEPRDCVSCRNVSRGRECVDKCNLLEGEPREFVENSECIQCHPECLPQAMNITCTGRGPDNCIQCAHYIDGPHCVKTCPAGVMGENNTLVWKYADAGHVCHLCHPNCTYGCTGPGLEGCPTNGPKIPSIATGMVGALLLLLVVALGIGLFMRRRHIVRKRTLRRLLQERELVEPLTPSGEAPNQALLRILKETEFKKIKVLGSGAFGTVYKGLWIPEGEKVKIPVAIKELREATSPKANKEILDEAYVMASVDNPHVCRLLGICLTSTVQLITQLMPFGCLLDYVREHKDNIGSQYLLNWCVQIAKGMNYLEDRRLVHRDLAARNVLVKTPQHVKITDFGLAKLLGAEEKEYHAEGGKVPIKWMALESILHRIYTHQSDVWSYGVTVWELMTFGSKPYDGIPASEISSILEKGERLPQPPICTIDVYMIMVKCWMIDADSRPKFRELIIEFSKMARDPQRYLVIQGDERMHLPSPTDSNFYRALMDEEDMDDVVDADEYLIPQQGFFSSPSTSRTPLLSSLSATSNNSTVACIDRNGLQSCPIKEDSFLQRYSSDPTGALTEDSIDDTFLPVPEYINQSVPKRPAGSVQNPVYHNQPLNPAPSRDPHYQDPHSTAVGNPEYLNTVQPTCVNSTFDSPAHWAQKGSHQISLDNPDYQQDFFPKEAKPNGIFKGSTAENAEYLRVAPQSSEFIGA
T1 sequence (Q96SW2 whole entry partner): as the sequence (Q96SW2 whole entry partner, the tested form may be a part) above
Chain of Poly [ADP-ribose] polymerase 1 (P09874 whole entry, the tested form may be a part): as the sequence (P09874 whole entry, looked up) above

Compound: COc1cc2ncnc(Nc3ccc(F)c(Cl)c3)c2cc1OCCCC(=O)NCc1cn(CCOCCNc2cccc3c2C(=O)N(C2CCC(=O)NC2=O)C3=O)nn1 (centres undefined)
Activity [1]: Active

Compound: COc1cc2ncnc(Nc3ccc(F)c(Cl)c3)c2cc1OCC(=O)NC(Cc1ccc(OCc2cn(CCOCCNc3cccc4c3C(=O)N(C3CCC(=O)NC3=O)C4=O)nn2)cc1)C(=O)N1CCN(C(=O)c2cc(Cc3n[nH]c(=O)c4ccccc34)ccc2F)CC1 (centres undefined)
pKd [3]: 5.10
Activity [4]: Tde
Activity [5]: Tde
Activity [6]: Active
Activity [7]: Active
pKd [8]: 5.56
Activity [2]: Active
Activity [1]: Active

Compound: COc1cc2ncnc(Nc3ccc(F)c(Cl)c3)c2cc1OCCCCCC(=O)NC(COCc1cn(CCCC(=O)N[C@H](C(=O)N2C[C@H](O)C[C@H]2C(=O)NCc2ccc(-c3scnc3C)cc2)C(C)(C)C)nn1)C(=O)NCCCCCC(=O)N1CCN(C(=O)c2cc(Cc3n[nH]c(=O)c4ccccc34)ccc2F)CC1 (some centres undefined)
Activity [9]: Active
pKd [3]: 4.89
Activity [10]: Active
Activity [11]: Active
pIC50 (NCI-H1299): 4.70
Activity [12]: 50%
pKd [8]: 5.26
Activity [13]: Active
Activity [14]: Active
Activity [15]: Active
Activity [16]: Active

Compound: O=C(c1cc(Cc2n[nH]c(=O)c3ccccc23)ccc1F)N1CCN(C(=O)C2CC2)CC1 [OLAPARIB]
pIC50 (NCI-H1299): 4.44

Compound: COc1cc2ncnc(Nc3ccc(F)c(Cl)c3)c2cc1OCCCCCC(=O)NC(COCc1cn(CCOCCOCCNc2cccc3c2C(=O)N(C2CCC(=O)NC2=O)C3=O)nn1)C(=O)NCCCCCC(=O)N1CCN(C(=O)c2cc(Cc3n[nH]c(=O)c4ccccc34)ccc2F)CC1 (centres undefined)
Activity [2]: Active
Activity [1]: Active

Compound: O=C1CCC(N2C(=O)c3cccc(NCCOCCn4cc(CCC(=O)N5CCN(C(=O)c6cc(Cc7n[nH]c(=O)c8ccccc78)ccc6F)CC5)nn4)c3C2=O)C(=O)N1 (centres undefined)
Activity [2]: Active
Activity [1]: Active

The next lines start with the values.

Activity [2]: Active
Activity [1]: Active
Compound: COc1cc2ncnc(Nc3ccc(F)c(Cl)c3)c2cc1OCCCC(=O)NC(COCc1cn(CCOCCNc2cccc3c2C(=O)N(C2CCC(=O)NC2=O)C3=O)nn1)C(=O)N1CCN(C(=O)c2cc(Cc3n[nH]c(=O)c4ccccc34)ccc2F)CC1 (centres undefined)

Activity [2]: Active
Activity [1]: Active
Compound: COc1cc2ncnc(Nc3ccc(F)c(Cl)c3)c2cc1OCCCC(=O)NC(COCc1cn(CCOCCNc2cccc3c2C(=O)N(C2CCC(=O)NC2=O)C3=O)nn1)C(=O)NCCCC(=O)N1CCN(C(=O)c2cc(Cc3n[nH]c(=O)c4ccccc34)ccc2F)CC1 (centres undefined)
